Results: ChEMBL document CHEMBL4152379, “Discovery of Pyrrolidine Sulfonamides as Selective and Orally Bioavailable Antagonists of Transient Receptor Potential Vanilloid-4 (TRPV4)” (J Med Chem, 2018)
In brackets after ≈: the same amount, converted by molar mass.

What was measured:
[1] = Fraction unbound in Sprague-Dawley rat plasma; type: ADME, cell-free
[2] = target: T1, Short transient receptor potential channel 6 (Homo sapiens, UniProt Q9Y210); assay: Inhibition of TRPC6 (unknown origin)
T1 sequence (Q9Y210 whole entry): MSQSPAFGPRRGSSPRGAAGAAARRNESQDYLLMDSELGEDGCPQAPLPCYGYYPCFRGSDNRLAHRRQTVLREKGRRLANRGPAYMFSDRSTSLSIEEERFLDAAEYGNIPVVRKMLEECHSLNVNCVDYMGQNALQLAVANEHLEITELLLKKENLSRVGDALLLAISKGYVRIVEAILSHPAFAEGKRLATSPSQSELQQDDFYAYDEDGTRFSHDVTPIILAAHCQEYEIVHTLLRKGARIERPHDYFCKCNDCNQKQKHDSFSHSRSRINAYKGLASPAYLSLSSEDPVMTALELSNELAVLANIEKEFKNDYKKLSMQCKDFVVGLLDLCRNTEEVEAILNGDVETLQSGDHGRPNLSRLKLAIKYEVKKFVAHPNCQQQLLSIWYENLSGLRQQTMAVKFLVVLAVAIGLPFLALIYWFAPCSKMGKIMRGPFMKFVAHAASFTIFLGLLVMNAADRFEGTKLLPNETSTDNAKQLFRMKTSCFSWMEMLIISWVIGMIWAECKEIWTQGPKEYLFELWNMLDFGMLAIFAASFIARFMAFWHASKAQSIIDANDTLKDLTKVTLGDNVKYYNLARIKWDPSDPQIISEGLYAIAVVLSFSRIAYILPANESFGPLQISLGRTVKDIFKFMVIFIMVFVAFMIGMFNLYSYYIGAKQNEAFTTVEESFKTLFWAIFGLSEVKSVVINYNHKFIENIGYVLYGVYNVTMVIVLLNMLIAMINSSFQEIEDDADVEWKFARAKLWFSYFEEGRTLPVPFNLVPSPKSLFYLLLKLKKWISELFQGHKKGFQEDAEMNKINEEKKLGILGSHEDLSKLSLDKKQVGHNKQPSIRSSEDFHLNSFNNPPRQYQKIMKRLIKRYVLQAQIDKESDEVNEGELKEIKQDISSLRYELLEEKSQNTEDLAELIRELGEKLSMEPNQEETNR

[3] = Clearance in iv dosed Sprague-Dawley rat; type: ADME, organism-based; conditions: in vivo
Summary of the method: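 Male Sprague-Dawley rats with femoral vein, femoral artery and gastric catheters; noncrossover design, 2 rats per route; cassette dosing of up to five compounds. i.v. target 1 mg/kg in 5% DMSO/20% Cavitron (pH 4), infused over 30 min. Oral gastric bolus target 2 mg/kg in 5% DMSO/6% Cavitron (pH 4). Plasma sampled to 24 h and measured by HPLC−MS/MS. Noncompartmental analysis; F from dose-normalized AUC(0−∞) relative to mean i.v. AUC.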

[4] = target: T2, Short transient receptor potential channel 5 (Homo sapiens, UniProt Q9UL62); assay: Inhibition of TRPC5 (unknown origin)
T2 sequence (Q9UL62 whole entry): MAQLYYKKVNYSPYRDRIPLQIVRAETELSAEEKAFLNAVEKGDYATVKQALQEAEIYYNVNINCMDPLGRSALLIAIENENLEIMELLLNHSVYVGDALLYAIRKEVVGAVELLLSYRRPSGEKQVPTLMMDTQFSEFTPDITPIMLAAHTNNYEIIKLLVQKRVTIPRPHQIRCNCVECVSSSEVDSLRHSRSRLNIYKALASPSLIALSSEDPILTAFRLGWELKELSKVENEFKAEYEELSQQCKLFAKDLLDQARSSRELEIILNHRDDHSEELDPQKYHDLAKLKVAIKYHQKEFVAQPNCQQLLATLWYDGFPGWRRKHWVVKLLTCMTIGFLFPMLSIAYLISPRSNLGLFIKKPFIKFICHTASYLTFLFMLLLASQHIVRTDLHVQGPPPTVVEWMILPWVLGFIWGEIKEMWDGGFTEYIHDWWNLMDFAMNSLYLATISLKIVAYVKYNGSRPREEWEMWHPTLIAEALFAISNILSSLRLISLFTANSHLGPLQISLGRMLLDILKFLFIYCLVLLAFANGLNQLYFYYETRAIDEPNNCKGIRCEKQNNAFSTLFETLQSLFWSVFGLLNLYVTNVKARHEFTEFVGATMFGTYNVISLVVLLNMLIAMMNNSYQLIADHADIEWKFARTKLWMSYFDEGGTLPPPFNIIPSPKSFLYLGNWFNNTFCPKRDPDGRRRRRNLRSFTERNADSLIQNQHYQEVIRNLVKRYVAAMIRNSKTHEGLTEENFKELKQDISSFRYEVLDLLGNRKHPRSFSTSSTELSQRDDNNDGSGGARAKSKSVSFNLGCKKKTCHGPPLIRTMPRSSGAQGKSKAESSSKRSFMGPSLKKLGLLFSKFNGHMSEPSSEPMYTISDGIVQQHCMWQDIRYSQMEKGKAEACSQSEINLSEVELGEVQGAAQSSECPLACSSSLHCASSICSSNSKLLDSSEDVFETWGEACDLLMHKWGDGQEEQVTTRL

[5] = Aqueous solubility of the compound; type: physicochemical; conditions: buffer
[6] = target: Transient receptor potential cation channel subfamily V member 4 (Homo sapiens, UniProt Q9HBA0); assay: Antagonist activity at human TRPV4 expressed in BHK/AC9 or HEK MSR2 cells assessed as inhibition of GSK634775-induced Ca2+ flux pre-incubated for 10 mins before agonist addition by FLIPR assay
Transient receptor potential cation channel subfamily V member 4, sequence (Q9HBA0 whole entry): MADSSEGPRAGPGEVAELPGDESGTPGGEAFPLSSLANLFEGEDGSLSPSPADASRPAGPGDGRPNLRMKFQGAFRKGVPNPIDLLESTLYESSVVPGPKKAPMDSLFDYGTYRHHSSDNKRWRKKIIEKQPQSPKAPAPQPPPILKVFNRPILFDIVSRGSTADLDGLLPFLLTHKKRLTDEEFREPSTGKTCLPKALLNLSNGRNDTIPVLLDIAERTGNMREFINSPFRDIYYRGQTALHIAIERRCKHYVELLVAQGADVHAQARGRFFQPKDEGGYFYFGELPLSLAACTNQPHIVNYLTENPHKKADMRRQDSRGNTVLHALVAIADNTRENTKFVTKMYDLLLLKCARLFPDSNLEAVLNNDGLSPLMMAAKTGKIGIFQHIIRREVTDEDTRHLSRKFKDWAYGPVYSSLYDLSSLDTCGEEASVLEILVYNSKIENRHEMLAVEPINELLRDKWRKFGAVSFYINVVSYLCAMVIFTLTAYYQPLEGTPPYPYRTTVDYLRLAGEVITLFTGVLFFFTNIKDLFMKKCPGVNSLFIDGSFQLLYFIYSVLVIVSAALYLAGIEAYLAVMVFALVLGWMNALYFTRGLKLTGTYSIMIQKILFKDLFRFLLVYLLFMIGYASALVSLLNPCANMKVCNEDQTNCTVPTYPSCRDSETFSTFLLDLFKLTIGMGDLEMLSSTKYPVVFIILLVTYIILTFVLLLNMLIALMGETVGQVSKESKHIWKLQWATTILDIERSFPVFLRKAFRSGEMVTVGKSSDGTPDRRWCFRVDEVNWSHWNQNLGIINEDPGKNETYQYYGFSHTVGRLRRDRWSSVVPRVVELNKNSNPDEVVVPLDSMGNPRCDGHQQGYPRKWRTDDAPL

fraction unbound [1]: 0.059
IC50 [2]: > 10 µM
clearance [3]: 58 mL/min/kg
IC50 [4]: > 10 µM
solubility [5]: 360 µM (≈ 166 µg/mL)
IC50 [6]: 2.5 nM
SMILES: N#Cc1ccc(O[C@H]2CN(S(=O)(=O)c3ccc(Cl)cc3Cl)C[C@@]2(O)CO)cc1F
